Key:
AGS [1] = assay: Viability of human AGS cells under normoxic conditions after 24 hrs by MTT assay; format: functional, cell-based
In short: (§1)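 Cells seeded 5 × 10^4/well, settled 3 h at 37 °C, then exposed to a concentration range of compound under normoxia or hypoxia (1% O2) for 24 h. MTT (10 µL of 5 mg/mL stock) added for 4 h, formazan dissolved in DMSO, absorbance at 570 nm; LD50 derived, mean ± SD of three experiments.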

[2] = target: T1, Hypoxia inducible factors; HIF-1-alpha, HIF-2-alpha (Homo sapiens, UniProt Q16665+Q99814); assay: Inhibition of HIF1 activation in human Hep3B cells assessed as inhibition of hypoxia-induced luciferase expression after 16 hrs by reporter assay; format: cell-based; settings: hep 3b2
In short: (§2)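 Cells transiently cotransfected with pGL3-HRE-luciferase (six HRE copies from human VEGF gene) plus pRL-CMV, plated at 5 × 10^4 cells/well, grown 48 h, then exposed to varied compound concentrations (up to 20 µM) for 16 h at 1% O2/94% N2/5% CO2, 37 °C. Dual-luciferase read-out, firefly normalized to Renilla; IC50 from mean ± SD of three experiments; 17-DMAG positive control.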

[3] = Viability of human Hep3B cells under normoxic conditions after 24 hrs by MTT assay; format: functional, cell-based, Hep 3B2; in short: as §1
[4] = target: T1, Hypoxia inducible factors; HIF-1-alpha, HIF-2-alpha; assay: Inhibition of HIF1 activation in human AGS cells assessed as inhibition of hypoxia-induced luciferase expression after 16 hrs by reporter assay; format: cell-based; in short: as §2
AGS [5] = assay: Viability of human AGS cells under hypoxic conditions after 24 hrs by MTT assay; format: functional, cell-based; in short: as §1
[6] = Suppression of hypoxia-induced VEGF mRNA expression in Hep3B cells after 1 hr by RT-PCR; format: functional, cell-based; settings: Homo sapiens; Hep 3B2; in the assay text read “after 16 hr” for “after 1 hr”
In short: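 Hep3B cells pretreated 1 h with graded compound concentrations, then held 16 h under hypoxia (1% O2, 94% N2, 5% CO2, 37 °C). Total RNA isolated and VEGF transcript detected by RT-PCR, product identity confirmed by sequencing.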

[7] = Viability of human Hep3B cells under hypoxic conditions after 24 hrs by MTT assay; format: functional, cell-based, Hep 3B2; in short: as §1
Hep 3B2 [8] = assay: Inhibition of hypoxia-induced secreted VEGF levels in Hep3B cells after 16 hr by ELISA; settings: Homo sapiens
Hep 3B2 [9] = assay: Inhibition of hypoxia-induced HIF1alpha accumulation in Hep3B cells; format: functional, cell-based; settings: Homo sapiens
In short: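 Hep3B cells plated at 1.5 × 10^5 cells per cm2, grown overnight at 37 °C, exposed to a range of concentrations for 1 h, then held 12 h hypoxic (1% O2, 94% N2, 5% CO2, 37 °C). HIF-1α was measured in total lysates (50 µg) by Western blot after 6% SDS-PAGE with rabbit anti-HIF-1α, with ECL detection. TOPO I served as loading control.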

| Compound | IC50 (AGS [1]) [µM] | IC50 [2] [µM] | IC50 [4] [µM] | IC50 (AGS [5]) [µM] | IC50 (Hep 3B2 [8]) [µM] | IC50 [3] [µM] | Activity [6] | IC50 [7] [µM] | IC50 (Hep 3B2 [9]) [µM] |
| --- | --- | --- | --- | --- | --- | --- | --- | --- | --- |
| C[C@H]1COC2=C1C(=O)C(=O)c1c2ccc2c1CCCC2(C)C [CRYPTOTANSHINONE] | 13.5 | 1.36 | 1.58 | 10.2 |  | > 30 |  | > 30 |  |
| CO[C@H]1/C=C\C=C(/C)C(=O)NC2=CC(=O)C(NCCN(C)C)=C(C[C@@H](C)C[C@H](OC)[C@H](O)[C@@H](C)/C=C(\C)[C@@H]1OC(N)=O)C2=O [ALVESPIMYCIN] |  | 0.061 | 0.036 |  |  | > 50 |  |  |  |
| CC(C)C1=CC(=O)c2c(ccc3c2CCCC3(C)C)C1=O [SIBIRIQUINONE B] | > 50 | 3.18 | 3.36 | > 50 |  | > 50 |  | > 50 |  |
| Cc1cccc2c3c(ccc12)C(=O)C(C(C)CO)=C(O)C3=O (stereo unspecified) [DANSHENXINKUN A] | > 50 | > 20 | > 20 |  |  | > 50 |  |  |  |
| Cc1cccc2c3c(ccc12)C1=C(C(=O)C3=O)[C@@H](C)CO1 [DIHYDROTANSHINONE I] | > 50 | 2.29 | 2.05 | 47.7 |  | > 50 |  | > 50 | 3.2 |
| COC(=O)[C@@]1(C)CCCc2c1ccc1c2C(=O)C(=O)c2c(C)coc2-1 [METHYL TANSHINONATE] | > 50 | 7.34 | 7.48 |  |  | > 50 |  |  |  |

More lines, main results first:

| IC50 (AGS [1]) [µM] | IC50 [2] [µM] | IC50 [4] [µM] | IC50 (AGS [5]) [µM] | IC50 (Hep 3B2 [8]) [µM] | Compound | IC50 [3] [µM] | Activity [6] | IC50 [7] [µM] | IC50 (Hep 3B2 [9]) [µM] |
| --- | --- | --- | --- | --- | --- | --- | --- | --- | --- |
| > 50 | > 20 | > 20 |  |  | Cc1cccc2c3c(ccc12)C(=O)C(=O)C1=C3OC[C@H]1C [DIHYDROISOTANSHINONE II] | > 50 |  |  |  |
| 21.6 | 10.6 | 15.1 |  |  | Cc1cccc2c3c(ccc12)C(=O)C(C(C)C)=CC3=O [12-DEOXYTANSHINQUINONE B] | > 50 |  |  |  |
| > 50 | > 20 | 12.7 |  |  | C[C@H](CO)C1=C(O)C(=O)c2c(ccc3c2CCCC3(C)C)C1=O [NEOCRYPTOTANSHINONE] | > 50 |  |  |  |
| > 50 | 8.51 | 12.5 |  |  | Cc1coc2c1C(=O)C(=O)c1c-2ccc2c(C)cccc12 [TANSHINONE I] | > 50 |  |  |  |
| 35.7 | 0.28 | 0.34 | 21.2 | 3.5 | CC(C)C1=CC(=O)c2c(ccc3c2C=CCC3(C)C)C1=O [SIBIRIQUINONE A] | > 50 | Dose-dependent effect | > 50 | 0.4 |
| 10 | 6.18 | 7.53 | 6.8 |  | Cc1coc2c1C(=O)C(=O)c1c-2ccc2c1CCCC2(C)C [TANSHINONE IIA] | > 50 |  | > 50 |  |

From ChEMBL document CHEMBL1145453, “Abietane diterpenes from Salvia miltiorrhiza inhibit the activation of hypoxia-inducible factor-1” (J Nat Prod, 2007)
